Assay outcomes from PubChem BioAssay.
Pf gametocyte: late stage P. falciparum gametocyte viability inhibitors, primary screen, ATP luminescence, HTS | P. falciparum stage V gametocytes, 24 h | inhibition, % at 10.9 µM | actives 0.065% (n = 150,000) | AID 743093, 2013;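 active = inhibition above the mean plus 3 SD of compounds within the control limits, set per campaign, cut at about 38% in these data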;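 also: 0% = DMSO wells and 100% = medium only without gametocytes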
Rad51 HR inh: human RAD51 strand exchange inhibitors, primary screen, biochemical, fluorescence; hRad51 DNA strand exchange, fluorescence dequenching; inhibition, % at 10 µM; actives 0.085% (n = 200,000); AID 1385, 2008;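 active = inhibition above 40% at the single screening dose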;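 also: 0% = DMSO control wells and 100% = blanks with heterologous ssDNA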
Target sequence (Q06609 whole entry, looked up): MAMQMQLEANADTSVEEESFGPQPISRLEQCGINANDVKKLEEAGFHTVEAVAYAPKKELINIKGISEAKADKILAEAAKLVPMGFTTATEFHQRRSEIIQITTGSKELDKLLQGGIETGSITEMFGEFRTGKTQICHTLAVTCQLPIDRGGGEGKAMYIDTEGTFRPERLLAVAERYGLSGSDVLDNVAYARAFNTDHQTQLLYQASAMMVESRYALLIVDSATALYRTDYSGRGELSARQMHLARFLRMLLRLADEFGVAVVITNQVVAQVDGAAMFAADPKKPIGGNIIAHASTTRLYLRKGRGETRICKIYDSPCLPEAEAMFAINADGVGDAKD
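Material: Human Rad51 nucleoprotein filaments preassembled on unlabelled ssDNA | Also added: Labelled 47-mer dsDNA for strand exchange | Dosing: Single dose, 10 µM final compound | Schedule: 30-min compound preincubation and 15-min exchange, both room temperature | Technique: Fluorescence dequenching at 485/520 nm | Measure: Percent inhibition relative to plate controls and blanks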
m-calpain inh: inhibitors of pig calpain II, primary screen, biochemical, fluorogenic peptide substrate, 1536-well. inhibition, % at 16 µM. actives 0.37% (n = 220,000). purified calpain II, 30 min. AID 1236, 2008;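 active = inhibition above about 50%, limit read from the data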
PKD1 inh: inhibitors of human PKD1 kinase, biochemical, fluorescence polarization; PKD1 kinase fluorescence polarization assay; inhibition, % (concentration not given with the values); actives 0.056% (n = 200,000); AID 797, 2007; in the data active = inhibition above about 50%
DTT redox prof: compounds producing H2O2 with reducing agent – biochemical, NIH compound library profiling, artefact control for MLSCN library redox annotation, primary screen | DTT-dependent redox cycling H2O2, phenol red/HRP absorbance; 100% = 100 µM peroxide control, 0% = buffer | activation, % at 10 µM | actives 0.03% (n = 200,000) | AID 878, 2007;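 active = activation of at least 50% relative to the plate's high and low controls in the primary single-dose screen; inactive = activation below 50%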;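 also: compound incubated with DTT at 0.8 mM final as the reducing agent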
HMGR II inh: inhibitors of E. faecalis class II HMGR, primary screen, biochemical, Enterococcus faecalis | HMG-CoA reductase (Enterococcus faecalis, mvaE) | purified E. faecalis HMGR, NADPH absorbance 340 nm kinetic | inhibition, % at 10 µM | actives 0.41% (n = 190,000);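 active = inhibition above a set limit, the median over all tested compounds plus 3 SD, cut at about 9.5% in these data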;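 also: enzyme runs in reverse so mevalonate oxidation gives rising NADPH absorbance; 0% = complete reaction with DMSO and 100% = background rate lacking mevalonate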
The depositor's hits bear a star; nt = not tested or not shown. The list is not random: actives were taken first. Their share in the collection is about 0.81%.

SMILES | Pf gametocyte | Rad51 HR inh | m-calpain inh | PKD1 inh | DTT redox prof | HMGR II inh
O=c1cc(N2CCCCC2)c(-c2ccccc2)nn1Cc1ccccc1Cl | 13 | 0 | 23 | -11 | -7 | -4
C[C@@H](NC(=O)c1nc[nH]c1C(=O)N[C@@H](CCCCNC(=O)OC(C)(C)C)C(=O)OC(C)(C)C)c1ccccc1 | nt | 8 | 61* | -3 | 0 | -5
CC1=C(C(=O)OCC(C)C)C23C(=O)c4ccccc4C2(O1)OC(N)=C3C#N (stereo unspecified) | 14 | 4 | 59* | 7 | 2 | -1
COc1ccccc1/C=C1\SC(=S)N(CC(=O)Nc2nnc(C)s2)C1=O | nt | 3 | 11 | -3 | 0 | -6
Cn1c(=O)n(CCc2ccccc2)c(=O)c2c1nc1n2CCCN1CCc1ccccc1 | 6 | 8 | 69* | 0 | 0 | -6
CC(C)Cn1c(-c2ccccc2F)n[nH]c1=S | -16 | nt | 41 | -2 | 2 | -1
Cc1ccc(S(=O)(=O)Nc2ccc(O)c(Sc3ncn[nH]3)c2)cc1 | nt | 0 | -14 | 0 | -1 | -5
c1ccc(-n2ncc3c(NCc4cccs4)ncnc32)cc1 | 5 | -4 | 64* | 6 | -3 | -1
Cc1ccc2c(c1)-n1c(nc3ccc(C)cc3c1=O)C(Cc1ccc(O)cc1)NC2=O (stereo unspecified) | 8 | nt | nt | nt | nt | nt
O=C(c1ccco1)N1CCN(c2ncnc3c2nnn3Cc2ccccc2Cl)CC1 | nt | -1 | 2 | -6 | 0 | -6
CCC(=O)Oc1ccc(C(=O)Nc2ccc3c(c2)OCO3)cc1 | 1 | 2 | -15 | 0 | 0 | 0
CCc1ccc(S(=O)(=O)NCc2cn3c(C)csc3n2)s1 | nt | -9 | 100* | -15 | 0 | -2
Cn1c(CN2CCCC2)c(C#N)c2ccccc21 | nt | 2 | -18 | 2 | 0 | 15*
CCCCc1ccc(NC(=O)C2CCCO2)cc1 (stereo unspecified) | nt | -1 | 53* | -1 | -4 | 1
COC(CNC(=O)CNC(=S)N(Cc1ccccc1)Cc1cccnc1)OC | -7 | -7 | -14 | 1 | 0 | 9.6*
O=C(Cn1cc(C(=O)C(F)(F)F)c2ccccc21)N1CCOCC1 | nt | -6 | 32 | -8 | 0 | 14*
CC1=Nc2ccccc2N=C(NC(=O)CN2CCN(c3ccccc3)CC2)C1c1ccccc1 (stereo unspecified) | 10 | nt | 57* | -2 | 0 | -4
CCOC(=O)C1=C(CNCCc2ccc(Cl)cc2)NC(=O)NC1c1ccc2c(c1)OCO2 (stereo unspecified) | 7 | 4 | 53* | 2 | 3 | -4
CC(C)N(C(C)C)S(=O)(=O)c1ccc(NN)nc1 | -11 | 43* | -4 | nt | nt | nt
NC(=O)COn1c(SCC(N)=O)nc2ccccc2c1=O | 7 | 10 | -12 | nt | nt | nt
Oc1c(Cl)cc(Cl)cc1C(C#Cc1ccccc1)N1CCOCC1 (stereo unspecified) | nt | -6 | 53* | -3 | 2 | -8
CC(C)(C)OC(=O)C[C@@H]1C/C=C\C[C@@H](CC(=O)N(CCO)Cc2ccccc2)C(=O)N[C@@H](c2ccccc2)COC1=O | 2 | nt | nt | nt | nt | nt
O=C(Nc1ccc(Oc2ccccc2)cc1)c1ccc(Cn2c(=O)[nH]c3ccsc3c2=O)cc1 | nt | nt | -15 | 7 | 1 | 20*
Cc1ccnn1CCC(=O)N1CCCC(CCC(=O)N2CCN(c3ccccn3)CC2)C1 (stereo unspecified) | -11 | 28 | -28 | 1 | -1 | -3
O=C(O)c1cccc(Cn2c(Cl)c(/C=N/NC(=O)c3cc4ccccc4cc3O)sc2=O)c1 | 4 | -1 | 59* | nt | nt | nt
SMILES | Pf gametocyte | Rad51 HR inh | m-calpain inh | PKD1 inh | DTT redox prof | HMGR II inh
COc1cc(OC)cc(-c2c(C#Cc3ccsc3)c3cc(-c4ccc5c(c4)OCO5)ccc3n2C)c1 | 14 | nt | nt | nt | nt | nt
Cn1nc(C(F)(F)F)c(C(=O)Nc2ccc(C(F)(F)F)cc2)c1Cl | 21 | -1 | 1 | 5 | 1 | -7
CC1CCN(c2nc3c(cc2C#N)COC(C)(C)C3)CC1 | 3 | -4 | -317 | -3 | 0 | 9.7*
Fc1ccccc1Nc1nc(Cl)nc(Cl)n1 | 12 | 10 | -25 | -1 | 0 | 11*
O=C(Nc1cccc(C(F)(F)F)c1)C(SCCO)c1ccccc1 (stereo unspecified) | -4 | -1 | 4 | 15 | 0 | -1
Cn1c(=O)c(C(=O)CCl)c(N)n(Cc2ccccc2)c1=O | 1 | 1 | 17 | -11 | 0 | 3
CN(CC#CC(O)(c1ccccc1)c1ccccc1)C(C)(C)C | -4 | 15 | 6 | nt | nt | nt
CC(=O)/C(N=Nc1ccc(-n2ccc(C(F)(F)F)n2)cc1)=C(\C)O | -16 | 11 | 93* | nt | nt | nt
CCOC(=O)C[C@H]1c2ccccc2S(=O)(=O)N1c1cccc(OC)c1 | nt | -5 | nt | nt | nt | nt
CCCCNC(=O)c1ccc(NC(=O)C2CCCO2)cc1 (stereo unspecified) | nt | -2 | 15 | -7 | -2 | 0
CCc1nnc(NC(=O)CC(C)c2ccccc2)s1 (stereo unspecified) | 19 | nt | nt | nt | nt | nt
CC(=NCCc1c(C)[nH]c2ccc(OC(F)(F)F)cc12)C1=C(O)CC(c2ccccc2)CC1=O (stereo unspecified) | -2 | 5 | -21 | 0 | 0 | 12*
COc1cccc2c1C(=O)c1c(O)c3c(c(O)c1C2=O)C[C@@](O)(C(=O)CO)C[C@@H]3O[C@H]1C[C@H](N)[C@H](O)[C@H](C)O1 | nt | 66* | -53 | 75* | 13 | -6
O=C(c1ccc(-c2nnc(-c3ccccc3)o2)cc1)N1CCCCCC1 | nt | -4 | 60* | -13 | -1 | 3
CN(C)CCN(CC1CCCN(Cc2ccccc2F)C1)C(=O)c1ccc(Cl)cc1 (stereo unspecified) | -33 | nt | nt | nt | nt | nt
Cc1nc2ccccc2n1CC(O)COc1ccc(Br)cc1 (stereo unspecified) | 11 | -2 | -23 | -4 | 0 | 1
Cn1cccc1C(=O)OCC(=O)N1CC(=O)Nc2ccccc21 | 10 | 7 | -13 | -1 | 0 | 11*
Cc1ccc(NC(=S)N(Cc2cccc(Br)c2)CC2CCC(C(=O)O)CC2)cc1 (stereo unspecified) | 1 | nt | -1 | 1 | -1 | 4
CCN(CC)C(=O)Oc1nnc(SC(C)C)n1-c1ccc(Cl)cc1 | -11 | nt | 4 | nt | nt | nt
CCOC(=O)C1CCN(c2ncnc3c2nnn3Cc2ccccc2Cl)CC1 | -13 | 55* | 7 | 5 | 0 | -6
Cc1cc(C)cc(Oc2nc(-c3ccccc3)cc(C)c2S(C)(=O)=O)c1 | 7 | -6 | 50* | -4 | 3 | -4
Cc1cc(NC(=O)c2ccc3c(c2)C(=O)N(CCC(C)C)C3=O)no1 | 9 | -4 | 53* | -2 | 0 | 0
O=[N+]([O-])c1cc(/C=N/O)ccc1N1CCCC1 | 18 | -13 | 26 | 0 | 0 | 0
CCOc1ccc(S(=O)(=O)NCc2ccc3c(c2)OCO3)cc1NC(C)=O | 2 | nt | nt | nt | nt | nt
Cc1ccc(C)c(S(=O)(=O)Nc2ccc(O)c(Sc3ncn[nH]3)c2)c1 | 12 | -7 | -2 | nt | nt | nt
CCOC(=O)C1(Cc2ccc(OC)cc2)CCN(C(=O)[C@@H]2CCCN2C(C)=O)CC1 | 2 | nt | -15 | nt | nt | nt
CCC(Sc1ccccn1)C(=O)Nc1cccc([N+](=O)[O-])c1 (stereo unspecified) | 18 | nt | -6 | -1 | 1 | 14*
COc1cc(OC)c(OC)cc1CN1CCCC(C(=O)c2sccc2C)C1 (stereo unspecified) | -1 | nt | 11 | nt | nt | nt
